Measurements: ChEMBL document CHEMBL1154950, “Biochemical analysis of cellular target of S-trityl-L-cysteine derivatives using affinity matrix” (Bioorg Med Chem Lett, 2010)
Calls of active or inactive are those of the source. No cut-off for these calls is given here.

Assays:
Format in all cases: cell-based
Conditions in all cases: HCT-116
[1] = target: T1, Kinesin-like protein KIF11 (Homo sapiens) (UniProt P52732); assay: Competitive inhibition of affinity bead (R)-2-Amino-N-{2-[2-(2-amino-ethoxy)-ethoxy]-ethyl}-3-[(4-methoxy-phenyl)-diphenyl-methylsulfanyl]-propionamide binding to KSP in human HCT116 cells at 10 umol/L pretreated for 3 hrs by Western blot analysis
T1 sequence (whole entry): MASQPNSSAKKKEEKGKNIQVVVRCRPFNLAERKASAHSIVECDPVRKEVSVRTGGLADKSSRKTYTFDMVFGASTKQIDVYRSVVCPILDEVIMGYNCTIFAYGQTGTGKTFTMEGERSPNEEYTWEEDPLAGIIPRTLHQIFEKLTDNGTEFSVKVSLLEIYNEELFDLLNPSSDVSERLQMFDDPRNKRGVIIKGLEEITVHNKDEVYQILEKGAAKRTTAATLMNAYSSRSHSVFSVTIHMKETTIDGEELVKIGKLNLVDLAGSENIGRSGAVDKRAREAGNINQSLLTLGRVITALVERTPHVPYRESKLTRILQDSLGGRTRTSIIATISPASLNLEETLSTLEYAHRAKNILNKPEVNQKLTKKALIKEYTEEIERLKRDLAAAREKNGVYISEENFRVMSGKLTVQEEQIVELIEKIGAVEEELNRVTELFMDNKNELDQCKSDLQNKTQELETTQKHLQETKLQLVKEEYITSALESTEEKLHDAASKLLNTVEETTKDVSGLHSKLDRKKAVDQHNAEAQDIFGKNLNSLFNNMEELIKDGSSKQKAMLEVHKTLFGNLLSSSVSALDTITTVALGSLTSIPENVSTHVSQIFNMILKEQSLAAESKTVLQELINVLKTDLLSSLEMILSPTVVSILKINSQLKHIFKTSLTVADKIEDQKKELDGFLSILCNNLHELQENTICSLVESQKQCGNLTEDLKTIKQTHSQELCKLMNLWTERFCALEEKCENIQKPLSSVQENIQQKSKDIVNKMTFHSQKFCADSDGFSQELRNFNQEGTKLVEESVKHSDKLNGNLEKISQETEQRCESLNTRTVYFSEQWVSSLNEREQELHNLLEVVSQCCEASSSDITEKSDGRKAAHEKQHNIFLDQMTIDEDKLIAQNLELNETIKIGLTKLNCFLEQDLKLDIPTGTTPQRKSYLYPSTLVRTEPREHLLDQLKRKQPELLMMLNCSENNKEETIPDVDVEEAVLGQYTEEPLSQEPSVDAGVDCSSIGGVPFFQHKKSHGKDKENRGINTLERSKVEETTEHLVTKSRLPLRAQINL

[2] = target: T1, Kinesin-like protein KIF11 (Homo sapiens); assay: Displacement of affinity bead (R)-2-Amino-N-{2-[2-(2-amino-ethoxy)-ethoxy]-ethyl}-3-[(4-methoxy-phenyl)-diphenyl-methylsulfanyl]-propionamide from KSP in human HCT116 cells after 2 hrs by Western blot analysis
Summary of the method: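 This is a cell-free competition assay. Drug-immobilized or ethanolamine control beads were washed and resuspended in binding buffer containing DMSO or compound in DMSO. They were rotated for 2 h at 4 °C with 50 mg/mL BSA and 8 mg/mL HCT116 cytoplasmic extract (freeze–thaw lysate). Beads were washed three times, and KSP on the beads and in the supernatant was assessed by anti-KSP Western blot.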

[3] = target: T1, Kinesin-like protein KIF11 (Homo sapiens); assay: Inhibition of affinity bead (R)-2-Amino-N-{2-[2-(2-amino-ethoxy)-ethoxy]-ethyl}-3-[(4-methoxy-phenyl)-diphenyl-methylsulfanyl]-propionamide binding to KSP in human HCT116 cells pretreated for 3 hrs by Western blot analysis
[4] = target: T1, Kinesin-like protein KIF11 (Homo sapiens); assay: Competitive inhibition of affinity bead (R)-2-Amino-N-{2-[2-(2-amino-ethoxy)-ethoxy]-ethyl}-3-[(4-methoxy-phenyl)-diphenyl-methylsulfanyl]-propionamide binding to KSP in human HCT116 cells at >30 umol/L pretreated for 3 hrs by Western blot analysis

Activity [1]	Activity [4]	SMILES	Activity [2]	inhibition [3]
Active		CC1(C)CC(=O)C2=C(C1)NC(=S)NC2c1cccc(O)c1 (stereo not drawn)		
		N[C@@H](CSC(c1ccccc1)c1ccccc1)C(=O)O	inactive	inactive
Active		N[C@@H](CSC(c1ccccc1)(c1ccccc1)c1ccc(C(F)(F)F)cc1)C(=O)O	Dose-dependent effect	Active
inactive	Active	NS(=O)(=O)Nc1ccc(-c2ccc(C(F)(F)F)cn2)cc1		
